Test results published in ChEMBL document CHEMBL5678801, “A benzothiophene inhibitor of mitogen-activated protein kinase-activated protein kinase 2 inhibits tumor necrosis factor alpha production and has oral anti-inflammatory efficacy in acute and chronic models of inflammation” (J Pharmacol Exp Ther, 2010).

Legend:
Rattus norvegicus = experiment: Antiarthritic activity in chronic SCW-induced arthritis Lewis rat model assessed as inhibition of chronic paw swelling administered twice daily via oral gavage for 10 to 21 days; assay type: organism-based; conditions: time 10-21 day
In short: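 Female Lewis rats (125-140 g) received a single i.p. streptococcal cell wall injection. Animals showing the acute phase were pooled, 4-8 per group over three experiments. Dosing was oral gavage b.i.d., days 10-21, in methylcellulose-Tween-20 vehicle. Hind paw volume was read by displacement plethysmometer on day 21, as % inhibition of swelling. Plasma was sampled up to 11 h after the last dose, 3 rats per dose. ED values came from fitted curves.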

[1] = target: T1, MAP kinase-activated protein kinase 5 (Homo sapiens, UniProt Q8IW41); experiment: Inhibition of recombinant PRAK (unknown origin) expressed in Escherichia coli using KKKALSRQLSVAA as substrate incubated for 1 hr followed by substrate addition in presence of ATP
T1 sequence (Q8IW41 whole entry): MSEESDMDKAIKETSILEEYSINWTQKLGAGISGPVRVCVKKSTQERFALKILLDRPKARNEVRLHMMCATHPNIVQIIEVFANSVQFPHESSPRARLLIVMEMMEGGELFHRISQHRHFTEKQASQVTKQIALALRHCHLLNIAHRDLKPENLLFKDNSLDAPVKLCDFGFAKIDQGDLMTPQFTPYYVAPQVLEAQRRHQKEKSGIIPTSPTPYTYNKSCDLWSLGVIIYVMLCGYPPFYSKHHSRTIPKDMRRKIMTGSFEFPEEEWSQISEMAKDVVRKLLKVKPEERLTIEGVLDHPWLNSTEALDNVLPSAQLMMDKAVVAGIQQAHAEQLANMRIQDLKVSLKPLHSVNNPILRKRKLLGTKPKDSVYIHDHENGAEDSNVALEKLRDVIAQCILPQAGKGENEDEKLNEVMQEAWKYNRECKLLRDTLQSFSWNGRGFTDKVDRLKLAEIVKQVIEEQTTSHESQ
In short: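 Recombinant kinase first activated with activated p38α (1:50 molar ratio) and 250 μM ATP for 1 hr at 30°C. Activity measured by 33P-labelled product peptide, separated by ion exchange. MgATP fixed at the Km(app) determined for each enzyme. IC50 values from duplicate experiments.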

[2] = target: T2, Serine/threonine-protein kinase 17A (Homo sapiens, UniProt Q9UEE5); experiment: Inhibition of DRAK1 (unknown origin)
T2 sequence (Q9UEE5 whole entry): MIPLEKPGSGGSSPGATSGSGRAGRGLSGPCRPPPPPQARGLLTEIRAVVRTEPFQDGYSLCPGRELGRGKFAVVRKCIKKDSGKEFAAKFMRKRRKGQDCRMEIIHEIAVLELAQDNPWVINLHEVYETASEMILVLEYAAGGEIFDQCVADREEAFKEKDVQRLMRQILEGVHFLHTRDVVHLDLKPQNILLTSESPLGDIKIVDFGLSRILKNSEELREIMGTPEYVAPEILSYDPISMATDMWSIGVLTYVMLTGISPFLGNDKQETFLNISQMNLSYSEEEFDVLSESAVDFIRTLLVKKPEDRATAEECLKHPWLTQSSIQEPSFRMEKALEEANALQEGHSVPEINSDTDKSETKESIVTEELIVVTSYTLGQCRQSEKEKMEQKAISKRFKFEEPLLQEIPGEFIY
In short: (§1)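 Kinase panel: 200 kinases were first screened at 1 μM inhibitor for percent inhibition. Those above 50% inhibition were then titrated for IC50. MgATP was fixed at the Km(app) determined for each enzyme.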

[3] = target: Serine/threonine-protein kinase pim-1 (Homo sapiens, UniProt P11309); experiment: Inhibition of Pim1 (unknown origin); in short: as §1
Serine/threonine-protein kinase pim-1, sequence (P11309 whole entry): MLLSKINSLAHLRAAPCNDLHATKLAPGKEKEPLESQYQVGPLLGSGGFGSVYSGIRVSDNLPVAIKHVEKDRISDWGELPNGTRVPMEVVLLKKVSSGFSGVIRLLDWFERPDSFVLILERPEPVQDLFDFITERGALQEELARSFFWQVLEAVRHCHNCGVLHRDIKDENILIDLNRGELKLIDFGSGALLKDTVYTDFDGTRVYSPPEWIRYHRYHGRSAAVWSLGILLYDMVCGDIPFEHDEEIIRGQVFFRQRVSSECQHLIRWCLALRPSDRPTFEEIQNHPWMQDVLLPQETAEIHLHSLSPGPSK

[4] = Inhibition of TNF-alpha production in LPS-induced human U-937 cells preincubated with compound for 1 hr followed by LPS induction and measured after 4 hrs by MSD analysis; assay type: functional, cell-based
In short: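 U937 cells were pretreated with compound for 1 h (<1% DMSO final), then stimulated with LPS 100 ng/ml at 37°C. Media TNFα was read at 4 h by MSD electrochemiluminescence. Three separate experiments in duplicate, mean ±S.E.M. IC50 by 4-parameter nonlinear regression.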

[5] = Antiinflammatory activity in human PBMC cells assessed as inhibition of LPS induced IL-6 production preincubated for 1 hr followed by LPS stimulation and measured after 16 hrs by MSD analysis; assay type: functional, cell-based
In short: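 Human PBMCs were pretreated with compound for 1 h (<1% DMSO final), then stimulated with LPS 100 ng/ml at 37°C. Cytokines in culture media were read by MSD 4-plex: TNFα at 4 h; IL-1β, IL-6 and IL-8 at 16 h. Data are means ±S.E.M. of two independent experiments in duplicate, three donors. IC50 by 4-parameter nonlinear regression.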

[6] = Antiinflammatory activity in human Whole blood cell assessed as inhibition of LPS induced IL-1 beta production preincubated for 1 hr followed by LPS stimulation and measured after 16 hrs by MSD analysis; assay type: functional, cell-based
In short: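 Human whole blood was stimulated ex vivo with LPS 100 ng/ml. Plasma cytokines were read by MSD 4-plex: TNFα at 4 h; IL-1β, IL-6 and IL-8 at 16 h. Data are means ±S.E.M. of two independent experiments in duplicate, three donors. IC50 by 4-parameter nonlinear regression.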

[7] = Unbound plasma concentration in po dosed LPS-induced Lewis rat model at ED50 concentration measured after 5.5 hrs of initial dose by LC-MS/MS analysis; assay type: ADME, organism-based; conditions: in vivo
In short: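 Male Lewis rats (225-250 g, 5 per group) were fasted 18 h, then dosed orally at 0.2-60 mg/kg as a suspension in 0.5% methylcellulose/0.025% Tween 20. LPS 1 mg/kg was given i.v. 4 h later. Blood was taken by cardiac puncture 90 min after LPS. Serum TNFα was read by ELISA and drug by LC-MS/MS, three independent experiments. 4-parameter fit. Unbound values were corrected with measured rat plasma protein binding.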

ED80 (Rattus norvegicus; rat, in vivo, po): 50 mg/kg
IC50 [1]: 5 nM
IC50 [2]: 71 nM
IC50 [3]: 88 nM
IC50 [4]: 159 nM
IC50 [5]: 1400 nM
IC50 [6]: > 20000 nM
Cp(f) [7]: 110 nM
SMILES: Cc1ccc(-c2ccc3c(ccc4sc5c(c43)NC[C@@H](C)NC5=O)n2)cn1
ED50 (Rattus norvegicus; Rattus norvegicus, Lewis): 20 mg/kg
